Activity, inhibition and Rf data for one molecule are collected here from ChEMBL document CHEMBL3272072 (J Med Chem, 1976).

For data set [1], the target named is Substance-P receptor (Rattus norvegicus) (UniProt P14600). The data set is described as follows: Agonist activity at NK1 receptor in Sprague-Dawley rat pituitary gland assessed as change in FSH release at 100000 ng/ml by radioimmunoassay (reference value: 613 +/- 203 ng/ml).
The target of data set [2] is Substance-P receptor (Cavia porcellus) (UniProt P30547). The data set is described as follows: Agonist activity at NK1 receptor in guinea pig ileum assessed as increase in muscle tone. Format: tissue-based. The essentials: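 Guinea pig ileum segment suspended in a 3-ml bath of oxygenated Tyrode's solution at 38°, with contractile response recorded.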
Chain of Substance-P receptor (Cavia porcellus) (P30547 whole entry): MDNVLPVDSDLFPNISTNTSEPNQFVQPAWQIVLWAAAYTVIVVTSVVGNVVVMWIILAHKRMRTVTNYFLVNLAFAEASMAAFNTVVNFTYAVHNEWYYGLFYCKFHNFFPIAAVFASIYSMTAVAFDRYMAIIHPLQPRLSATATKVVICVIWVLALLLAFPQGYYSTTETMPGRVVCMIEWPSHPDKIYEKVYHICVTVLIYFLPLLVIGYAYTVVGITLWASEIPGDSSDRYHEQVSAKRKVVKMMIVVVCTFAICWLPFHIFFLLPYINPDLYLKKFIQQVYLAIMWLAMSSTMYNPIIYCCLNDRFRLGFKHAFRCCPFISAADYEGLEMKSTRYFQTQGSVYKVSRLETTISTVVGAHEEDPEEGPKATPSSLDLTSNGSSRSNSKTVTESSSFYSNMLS
Data set [3] deals with Substance-P receptor (Rattus norvegicus) (UniProt P14600). The data set can be described thus: Agonist activity at NK1 receptor in Sprague-Dawley rat pituitary gland assessed as change in LH release at 100000 ng/ml by radioimmunoassay (reference value: -11 +/- 27 ng/ml).
In data set [4] the test system is Pituitary gland. The data set is described as follows: Effect on thyrotropin hormone release in Sprague-Dawley rat pituitary gland at 100 ug/ml by radioimmunoassay. Format: functional, tissue-based. In short, it runs like this: (§1)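 Anterior pituitaries from 20-day-old female Sprague-Dawley rats, two per 1 ml lactated Ringer's, incubated 6 hr at 37° with shaking. Medium was replaced hourly and assayed by RIA for LH, FSH, GH, PRL and TSH. Peptide was added after two preincubation periods (I3–I6), with LH-RH at I5 and I6. Agonism was read from I3/I4 release and antagonism from I5/I6. Values are in ng of NIH reference standards.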

Data set [5] has as its target Substance-P receptor (Rattus norvegicus) (UniProt P14600). The data set is described as follows: Agonist activity at NK1 receptor in Sprague-Dawley rat pituitary gland assessed as change in LH release at 10000 ng/ml by radioimmunoassay (reference value: -11 +/- 27 ng/ml).
The subject of data set [6] is Pituitary gland. The data set can be described thus: Effect on growth hormone release in Sprague-Dawley rat pituitary gland at 100 ug/ml by radioimmunoassay. Format: functional, tissue-based. The essentials: as §1
The test system of data set [7] is Canis familiaris. The data set is described as follows: Decrease in systemic arterial blood pressure in dog at >5 ng/kg, iv measured for 2 to 20 mins after drug dosage. Format: functional, organism-based. To be noted: Canis lupus familiaris; Artery.
Data set [8] can be described thus: Retardation factor of the compound using EtOH-H2O at ratio of 7:3 as solvent system by thin layer chromatography. Format: physicochemical.
Data set [9] has as its target Substance-P receptor (Rattus norvegicus) (UniProt P14600). The data set can be described thus: Agonist activity at NK1 receptor in Sprague-Dawley rat pituitary gland assessed as change in FSH release at 10000 ng/ml by radioimmunoassay (reference value: 613 +/- 203 ng/ml).
For data set [10] the target is unchanged. The data set can be described thus: Agonist activity at NK1 receptor in Sprague-Dawley rat pituitary gland assessed as change in LH release at 1000 ng/ml by radioimmunoassay (reference value: -11 +/- 27 ng/ml).
For data set [11] the target is unchanged. The data set is described as follows: Antagonist activity at NK1 receptor in Sprague-Dawley rat pituitary gland assessed as inhibition of LH release by radioimmunoassay in presence of LH-RH. In short, it runs like this:
as §1

Data set [12] is described as follows: Retardation factor of the compound using EtOAc-Pyr-HOAc-H2O at ratio of 5:5:1:3 as solvent system by thin layer chromatography. Format: physicochemical.
Data set [13] addresses Substance-P receptor (Rattus norvegicus) (UniProt P14600). The data set can be described thus: Antagonist activity at NK1 receptor in Sprague-Dawley rat pituitary gland assessed as inhibition of FSH release by radioimmunoassay in presence of LH-RH. The essentials: as §1
In data set [14] the test system is Canis familiaris. The data set can be described thus: Decrease in systemic arterial blood pressure in dog at 10 ng/kg, iv measured for 2 to 20 mins after drug dosage (reference value: 140 mmHg). Format: functional, Canis lupus familiaris, Artery.
Data set [15] has as its target Substance-P receptor (Rattus norvegicus) (UniProt P14600). The data set is described as follows: Agonist activity at NK1 receptor in Sprague-Dawley rat pituitary gland assessed as change in FSH release at 1000 ng/ml by radioimmunoassay (reference value: 613 +/- 203 ng/ml).
The nature of data set [16]: Retardation factor of the compound using n-BuOH-HOAc-EtOAc-H2O at ratio of 1:1:1:1 as solvent system by thin layer chromatography. Format: physicochemical.
Data set [17] has as its system Pituitary gland. The data set can be described thus: Effect on prolactin release in Sprague-Dawley rat pituitary gland at 100 ug/ml by radioimmunoassay. Format: functional, tissue-based. In short, it runs like this: as §1
The nature of data set [18]: Retardation factor of the compound using CHCl3-MeOH-concentrated NH4OH at ratio of 60:45:20 as solvent system by thin layer chromatography. Format: physicochemical.
Data set [19] can be described thus: Retardation factor of the compound using n-PrOH-1N HOAc at ratio of 2:1 as solvent system by thin layer chromatography. Format: physicochemical.

Calls of active or inactive are those of the source. The rule behind the calls is not given here.

Chain of Substance-P receptor (Rattus norvegicus) (P14600 whole entry): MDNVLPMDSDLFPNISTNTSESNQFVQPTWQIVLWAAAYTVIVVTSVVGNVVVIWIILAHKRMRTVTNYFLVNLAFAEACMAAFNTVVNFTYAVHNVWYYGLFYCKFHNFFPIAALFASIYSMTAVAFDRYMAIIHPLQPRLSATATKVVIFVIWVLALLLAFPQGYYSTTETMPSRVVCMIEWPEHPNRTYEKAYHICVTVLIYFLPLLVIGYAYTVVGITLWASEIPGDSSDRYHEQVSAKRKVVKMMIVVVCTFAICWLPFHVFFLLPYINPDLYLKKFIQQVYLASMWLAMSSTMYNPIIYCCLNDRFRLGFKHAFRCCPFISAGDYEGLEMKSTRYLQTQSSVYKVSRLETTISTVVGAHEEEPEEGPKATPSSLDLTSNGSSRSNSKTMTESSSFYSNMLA

Take `CSCC[C@H](NC(=O)[C@H](CC(C)C)NC(=O)CNC(=O)[C@H](Cc1ccc(O)cc1)NC(=O)[C@H](Cc1ccccc1)NC(=O)[C@H](CCC(N)=O)NC(=O)[C@H](CCC(N)=O)NC(=O)[C@@H]1CCCN1C(=O)[C@H](CCCCN)NC(=O)[C@@H]1CCCN1C(=O)[C@@H](N)CCCNC(=N)N)C(N)=O`: the Activity in data set [1] is 1330 ng/mL; in data set [3], 68 ng/mL; in data set [5], 11 ng/mL; in data set [9] it was 586 ng/mL; in data set [10], -13 ng/mL; in the data set with Canis familiaris [14], 110 mmHg. Further, the Activity in data set [15] came out at 666 ng/mL. In addition, the outcome in data set [2] was Active. For the same molecule, the outcome with Pituitary gland [4], in the data set on Pituitary gland [6] and in the data set on Pituitary gland [17] was inactive. Further, the inhibition entry in the data set with Canis familiaris [7] was “Active”. Also, the Rf is on record as 0 in [8]; 0.9 in data set [12]; 0.09 in data set [16]; 0.13 in data set [18]; 0.05 in data set [19]. Also, the inhibition entry in data set [11] and in [13] was “inactive” each time.
